From PubChem BioAssay
Compounds with a hit are over-represented: about 4.1% of the library has one in this group of screens.
Autophagy mod = autophagy modulators in MEF cells, primary screen, imaging, high-content, MEF GFP-LC3; MEF GFP-LC3 puncta imaging; test concentration mostly 10 µM; calls only at 10 µM (by protocol); 190,000 compounds, 0.98% hits; AID 463193, 2010;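 active = percentage of spot-positive cells more than 3 SD above its plate mean, without a fluorescence outlier flag or 80% toxicity; inconclusive = no clear call, values can overlap the other calls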;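 also: spot-positive cell cutoff set from DMSO-treated cells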
ROMK mod = ROMK potassium channel modulators, primary screen, cell-based, thallium flux, MLSMR library | ATP-sensitive inward rectifier potassium channel 1 (Homo sapiens), P48048 | Tet-inducible ROMK, thallium flux fluorescence; actives lie on both sides | B-score at 10 µM | 130,000 compounds, 2% hits | AID 1918, 2009;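 active = signal ratio slope over the read window, or its plate-corrected B-score, at least 3 SD from the plate mean, either direction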;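 also: B-score of the F/F0 ratio slope over 7 to 12 s after thallium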
Target sequence (P48048 whole entry, looked up): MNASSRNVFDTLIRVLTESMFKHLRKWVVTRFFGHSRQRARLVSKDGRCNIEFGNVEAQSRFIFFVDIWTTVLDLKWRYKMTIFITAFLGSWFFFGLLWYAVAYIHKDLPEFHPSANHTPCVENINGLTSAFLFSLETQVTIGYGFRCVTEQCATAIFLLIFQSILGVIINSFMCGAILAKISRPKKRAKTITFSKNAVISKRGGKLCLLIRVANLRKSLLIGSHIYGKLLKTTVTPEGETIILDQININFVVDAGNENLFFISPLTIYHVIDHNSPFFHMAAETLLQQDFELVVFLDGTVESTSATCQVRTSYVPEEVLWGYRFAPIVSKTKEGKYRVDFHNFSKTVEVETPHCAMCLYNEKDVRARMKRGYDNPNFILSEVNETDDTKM
DTT redox prof = compounds producing H2O2 with reducing agent – biochemical, NIH compound library profiling, artefact control for MLSCN library redox annotation, primary screen; DTT-dependent redox cycling H2O2, phenol red/HRP absorbance; 100% = 100 µM peroxide control, 0% = buffer; activation, % at 10 µM; 200,000 compounds, 0.03% hits;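 active = activation of at least 50% relative to the plate's high and low controls in the primary single-dose screen; inactive = activation below 50%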;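 also: compound incubated with DTT at 0.8 mM final as the reducing agent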
Dynein transport = inhibitors of GR-EGFP nuclear translocation, primary screen, dynein cargo transport inhibitor project, imaging, high-content, 3617.4 mouse cells; AID 1381, 2008; z-score, hits read low; 220,000 compounds, 0.47% hits; test concentration mostly 20 µM; stimulated with dexamethasone, 1 µM; hits give low values;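 active = plate z-score of nuclear minus cytoplasmic receptor signal below a set negative limit, without overly bright fluorescence or cell loss, cut at about -3.5 in these data, passing the limit was not always enough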;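 also: z-score of nuclear minus cytoplasmic ring GR-EGFP intensity difference per well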
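Buffer or medium: tet-free medium with charcoal-stripped serum / Also added: dexamethasone agonist, 1.0 µM final, for 30 min / Timing: induction 48 h, compound 1 h, agonist 30 min / Measured by: high-content fluorescence imaging after fixation / Read-out: nuclear-to-cytoplasmic GR-EGFP distribution per well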
KCC2 mod = KCC2 cotransporter modulators, thallium flux, primary screen, cell-based, HEK293 KCC2, FluoZin-2 fluorescence, MLSMR. Solute carrier family 12 member 5 (Homo sapiens), Q9H2X9. B-score of Tl+ flux slope (higher = more flux/activation; lower = inhibition) at 10 µM. KCC2 cells, thallium flux FluoZin-2 fluorescence. AID 1456, 2008. 190,000 compounds, 2.2% hits;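 active = thallium flux slope and its plate-corrected score both differing from the plate sample mean at a set confidence after two filtering rounds, in either direction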;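 also: slope of fluorescence scaled to starting intensity during 10 to 20 s after thallium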
Dynein inh conf = dynein cargo transport inhibitors, GR-EGFP translocation, confirmation, imaging, high-content imaging, GR-EGFP cells; shares compounds with Dynein transport; 3617.4 GR-EGFP nuclear translocation imaging, dexamethasone-induced; calls only at 20 µM; 1,000 compounds, 69% hits; AID 463116, 2010;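 active = inhibition of receptor movement into the nucleus at or above a set limit in both runs, with normal cell brightness and cell count; inconclusive = limit reached in only one run, brightness and count normal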;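 also: dexamethasone at 1 µM final in well for 30 min; nuclear minus cytoplasmic GR-EGFP mean intensity difference in channel 2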
* hit, by the source's call.

Cc1cc(C)cc(N(CC(=O)NCCSc2ccccn2)S(=O)(=O)c2ccccc2)c1 was read as Autophagy mod inactive, DTT redox prof -8, Dynein transport -0.42 and KCC2 mod -0.99.
Screening CCC(C)NC(=O)COc1ccc(OCc2ccccc2)cc1 (stereo unspecified) returned Autophagy mod inactive, ROMK mod -2.1, DTT redox prof 0, Dynein transport -0.95 and KCC2 mod -0.86.
COc1ccccc1-c1nc(C#N)c(N2CCN(Cc3ccccc3)CC2)o1 was read as Autophagy mod inactive, ROMK mod 0.032, DTT redox prof 0 and Dynein transport -0.63.
`CCOC(=O)c1c(C)oc2c1c(C(c1ccncc1)N1CCOCC1)c(O)c1ccccc12` (stereo unspecified) gave Autophagy mod inactive, DTT redox prof 3, Dynein transport -3.5* and Dynein inh conf inactive.
COC(=O)c1[nH]c2c(c1C)C(=O)CC(c1cc(OC)ccc1OC)C2 (stereo unspecified) was read as DTT redox prof 0, Dynein transport 0.51 and KCC2 mod 1.7.
Cc1ccc2nc(NC(=O)c3ccco3)sc2c1 was read as Autophagy mod inactive, ROMK mod -0.81, DTT redox prof 0, Dynein transport -1.3 and KCC2 mod -1.6.
For O=S(=O)(CCSc1nc2ccccc2o1)c1nc2ccccc2s1 the results were Autophagy mod active, DTT redox prof 0, Dynein transport -4.1*, KCC2 mod -0.67 and Dynein inh conf active.
Screening Nc1ccc2nc(-c3ccccn3)[nH]c2c1 returned Autophagy mod inactive, DTT redox prof 1, Dynein transport 2.3 and KCC2 mod -0.023.
Screening O=C(NCc1cccs1)c1ccc(CS(=O)(=O)c2ccc(Cl)cc2)o1 returned Autophagy mod inactive, ROMK mod 0.014, DTT redox prof 0 and Dynein transport 0.46.
For CC(=O)N(C)Cc1ccc(C(=O)CCl)cc1 the results were Autophagy mod inactive, ROMK mod -0.0052, DTT redox prof 0, Dynein transport -4.6, KCC2 mod -0.51 and Dynein inh conf active.
COC(=O)c1cc(=O)n(Cc2ccco2)c(=Nc2ccc(F)c(Cl)c2)s1 was read as Autophagy mod inactive, DTT redox prof -1, Dynein transport -3.9* and Dynein inh conf active.
For O=C(N/N=C/c1ccc(N2CCCCC2)o1)c1ccccc1 the results were Autophagy mod inactive, DTT redox prof -1, Dynein transport -3.8*, KCC2 mod -1.4 and Dynein inh conf inactive.
For COC(=O)C1=C(C)N(CCC2=CCCCC2)C(=O)C1 the results were Autophagy mod inactive, DTT redox prof 3, Dynein transport -4.1*, KCC2 mod -0.046 and Dynein inh conf inactive.
`COc1ccc(C(=O)OCN2C(=O)c3ccccc3C2=O)cc1` gave Autophagy mod inactive, DTT redox prof 0, Dynein transport 0.35 and KCC2 mod -0.56.
For C=C1N(c2cccc(Cl)c2)C(=O)OC1(C)C the results were Autophagy mod inactive, ROMK mod 1.4, DTT redox prof -1, Dynein transport -0.3 and KCC2 mod 0.66.
For COc1cccc(C(=O)NCCCn2ccnc2)c1 the results were Autophagy mod inactive, ROMK mod -0.043, DTT redox prof -1, Dynein transport 0.44 and KCC2 mod 0.7.
Screening COc1ccc(CC(=O)n2[nH]c(=O)cc(C)c2=O)cc1OC returned Dynein transport -5.7*, KCC2 mod -0.76 and Dynein inh conf inconclusive.
